Screens (PubChem BioAssay)
Only some compounds are listed: those with a hit (about 3.3% of all), similar ones and a draw of the others.
STAT3 activator – IL-6 driven STAT3 reporter potentiators, primary screen, U3A cells, luciferase, luminescence, MLSCN library | IL-6 STAT3-luciferase reporter; 100% = signal with IL-6 EC80 alone | activation (% of control), % at 5.6 µM | hit rate 0.91% among 190,000 | AID 871, 2007;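 active = activation above the screen-wide mean of compound activation plus 3 SD, cut at about 130% in these data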;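 also: 0% = background luminescence of wells with medium and substrate only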
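Test system: STAT3-luciferase reporter U3A cells; Detection: reporter luminescence signal; Times: 1 h compound pre-exposure, 6 h IL-6 stimulation, 37 °C; Benchmarks: IL-6-only high control; Also added: IL-6 stimulus at 33 ng/mL final.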
ABCB6 inh 2 – ABCB6 transporter inhibitors, primary screen, K562-ABCB6 cells, flow cytometry, MLPCN library; K562-ABCB6 porphyrin accumulation, 1 h; hits give low values; fluorescence ratio to DMSO, % at 10 µM; hit rate 0.19% among 360,000; AID 602162, 2011;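 active = fluorescence ratio to DMSO below 75%, the collection mean minus 3 SD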;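 also: signal is porphyrin accumulated inside mitochondria; 100% equals median channel fluorescence of DMSO control wells; lower ratio means ABCB6 inhibition with less porphyrin fluorescence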
AHR activator – AHR activators, primary screen, cell-based, luminescence, luciferase reporter, human; Aryl hydrocarbon receptor (Homo sapiens), P35869; AID 2796, 2010; activation, % at 5 µM; AHR-responsive luciferase reporter cells; hit rate 2.5% among 320,000; in the data active = activation above about 47%;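 also: 0% = vehicle wells and 100% = reference agonist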
FXN GAA850 act – FXN promoter activators, primary screen, cell-based, luciferase luminescence, HEK293 lucGAA850; HEK293 lucGAA850 FXN promoter luciferase reporter, 24 h; percent of 10 µM SAHA response; hit rate 0.56% among 360,000; activation, % at 6 µM;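 active = activation above the average of all compounds screened plus 3 SD, cutoff fixed separately per campaign, cut at about 7.5% in these data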;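 also: 0% = DMSO wells and 100% = 10 µM SAHA wells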
* = called active by the depositor; . = no result shown.

SMILES	STAT3 activator	ABCB6 inh 2	AHR activator	FXN GAA850 act
Nc1[nH]n2c(=O)c3c(nc2c1N=Nc1ccc(Cl)cc1)CCCC3	90	108	57*	2
COC(C[C@@H]1O[C@@H]1[C@H](O)[C@@H](C)OCc1ccccc1)OC	.	97	0	-2
CCOC(=O)N1CCN(C(=O)CSc2ccccc2)CC1	96	101	0	3
Cc1ccc(-c2noc(Cn3cc(S(=O)(=O)N4CCCC4)ccc3=O)n2)cc1	.	102	3	2
Clc1ccc(Cn2ccc(-c3ccc4c(c3)OCO4)n2)cc1Cl	105	94	51*	2
c1cncc(CNc2ncnc3ccc(-c4ccc5c(c4)OCO5)cc23)c1	.	99	53*	1
N#Cc1c(SCC(=O)Nc2nncs2)sc2c(O)cc(=O)[nH]c12	.	95	50*	3
COc1ccc2[nH]c3c(N4CCN(Cc5ccc6c(c5)OCO6)CC4)ncnc3c2c1	90	113	44	-3
Cc1ccc(NC(=O)CSc2nnc(-c3cccs3)o2)cc1S(=O)(=O)N(C)C	97	.	56*	.
O=C(Nc1nc2c(ccc3ccccc32)s1)c1cc([N+](=O)[O-])ccc1N1CCOCC1	133*	.	9	.
Cc1cc2c(=O)n(C)c(SCC(=O)NCC3CCCO3)nc2s1 (stereo not given)	.	99	.	1
CCOC(=O)C1=C(Cc2ccc(Cl)cc2)C(=O)c2ccccc2C1=O	85	557	86*	-1
O=C(c1ccc(Cl)nc1)c1cccs1	.	.	54*	.
CCOc1cccc(C(=O)Nc2cc(C)ccc2NC(=O)c2ccco2)c1	.	98	.	-7
CCNC(=S)N(CCc1ccccc1C)Cc1cc2cc(OC)c(OC)cc2[nH]c1=O	99	95	57*	-3
CCc1ccc(NC(=O)CSc2nnnn2-c2cccnc2)cc1	.	100	63*	-1
Cc1cccc(CCNC(=O)Cn2ncc3c([nH]c4ccccc43)c2=O)c1	.	92	6	2
COc1cccc(C(=O)N2CCN(C(=O)C3COc4ccccc4O3)CC2)c1 (stereo not given)	.	97	-2	-1
COc1cc(CNc2ccc(CNc3ncn[nH]3)cc2)ccc1OCC(=O)NC(C)(C)C	102	97	56*	-1
COc1ccc(NC(=O)c2ccc3c(c2)N(C)CCS3)cc1	.	97	72*	2
Cc1nc(N)nc(Nc2ccc(C#N)cc2)c1Br	.	99	1	3
CC(C)C(=O)Nc1nc2cc3c(cc2s1)OCO3	84	95	66*	0
CCOc1ccccc1NC(=O)c1ccc(OCC)c([N+](=O)[O-])c1	89	97	1	3
CC(=O)Nc1cccc(NC(=O)c2oc3ccccc3c2C)c1	104	.	113*	.
Cc1[nH][nH]c(=O)c1N=Nc1ccc(Cl)cc1	90	105	51*	1
SMILES	STAT3 activator	ABCB6 inh 2	AHR activator	FXN GAA850 act
Cc1ccc2c(c1)c(-c1csc(N)n1)c(C)n2C	.	112	20	0
CN(C)c1ccc(S(=O)(=O)N2CCCCC2)cc1NC(=O)CCNC(=O)c1ccco1	.	101	0	1
O=C(O)c1cc2ccc3cccc4ccc(c1)c2c34	.	94	1	1
O=C(Nc1cccc(-c2nc3ccccc3[nH]2)c1)c1ccco1	84	99	51*	-2
CC(C)(C)C(=O)NC(=S)Nc1sc2c(c1C#N)CCCCC2	90	101	59*	4
CCC(=O)Nc1c(C(=O)Nc2cccc(OC)c2)oc2ccccc12	88	96	63*	7
O=S(=O)(Nc1cccc(-c2nc3cccnc3s2)c1)c1cccs1	.	106	5	3
COc1ccccc1CNc1ncc(-c2ccccc2)n1C	.	80	.	1
COc1ccc(C(=O)OCC(=O)c2c[nH]c3ccccc23)cc1OC	.	125	32	5
CC1=NN(c2ccccc2)C(=O)/C1=C/C=C/c1ccc(N(C)C)cc1	104	105	.	-1
CCOc1cc(/C=N/O)ccc1OCc1ccc([N+](=O)[O-])cc1	107	93	78*	4
O=C(Nc1ccc(OC(F)(F)F)cc1)c1cnccn1	.	103	-1	3
Cn1c(C(=O)NCC2CCCO2)cc2c(=O)[nH]c3ccccc3c21 (stereo not given)	100	111	12	1
